# ASAP1 GAP inh – inhibitors of human ASAP1 ArfGAP activity, primary screen, biochemical, fluorescence polarization | Arf-GAP with SH3 domain, ANK repeat and PH domain-containing protein 1 (Homo sapiens), … | ASAP1-stimulated ARF1 GTP hydrolysis, GDP FP detection | inhibition, % at 16.5 µM | AID 624377, 2012 | actives 0.19% (n = 360,000); in the data active means inhibition above about 25%;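 further: 0% = vehicle with enzyme and substrate and 100% = no enzyme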
# MsrA inhibitor – bovine MsrA enzyme inhibitors, primary screen, biochemical, absorbance, HTS | Methionine sulfoxide reductase A (Bos taurus) | purified bovine MsrA, absorbance read-out | inhibition, % at 15.5 µM | actives 0.75% (n = 360,000) | AID 651718, 2012;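 further: 0% = vehicle wells with enzyme and 100% = reference inhibitor wells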
# ARFGAP1 inh – inhibitors of rat ARFGAP1 GAP activity, primary screen, biochemical, fluorescence polarization, GDP tracer; ADP-ribosylation factor GTPase-activating protein 1 (Rattus norvegicus), Q62848; Arfgap1-stimulated ARF1 GTP hydrolysis, GDP FP detection; inhibition, % at 16.5 µM; actives 0.26% (n = 360,000); AID 651572, 2012;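 active means inhibition above a per-plate limit, mean inhibition of low control wells plus 3 SD, cut at about 25% in these data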;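 further: 0% = DMSO wells with enzyme and 100% = wells lacking Arfgap1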
#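 Material: rat Arfgap1 catalytic domain, aa 1-136; also added: human ARF1(Δ1-17)-GTP substrate; compound dosing: one concentration, 16.5 µM, DMSO 1.26%; incubation: GTP hydrolysis reaction 2 h at 25 °C; measured by: Tracer-displacement fluorescence polarization with EDTA stop, 620/688 nm; evaluation: % inhibition from polarization; repeats: one replicate per compound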
# NR1D1 modulator – modulators of Rev-erb alpha DNA binding, primary screen, biochemical, FITC-DNA, fluorescence polarization, uHTS; Nuclear receptor subfamily 1 group D member 1 (Homo sapiens), P20393; Rev-erbα–FITC-DNA binding, 90 min; activity, % at 10 µM; actives 0.79% (n = 370,000); AID 1259318, 2017;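 active means activity above about 14%, limit read from the data; passing the limit was not always enough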;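 further: 0% = DMSO wells with 35 nM protein and 100% = DMSO wells with 750 nM protein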
# bovine MsrA act – bovine MsrA enzyme activators, primary screen, biochemical, absorbance, HTS; Methionine sulfoxide reductase A (Bos taurus); purified bovine MsrA, absorbance read-out; activation, % at 10.6 µM; actives 0.3% (n = 360,000); in the data active means activation above about 7.5%;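 further: 0% = vehicle and 100% = reference activator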
# sPLA2-III inh – human group III sPLA2 inhibitors, primary screen, biochemical, QFRET, BODIPY PC-A2 liposome substrate; QFRET BODIPY PC-A2 liposome hydrolysis, fluorescence; AID 743126, 2013; inhibition, % at 12.2 µM; actives 0.56% (n = 370,000);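 active means inhibition above mean plus 3 SD of compounds lying within the high and low control bounds, cut at about 19% in these data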;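 further: 0% = median of test compound wells and 100% = no enzyme DMSO wells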
# MsrA inh confirm – bovine MsrA inhibitors, retest, confirmation, biochemical, absorbance, HTS; shares compounds with MsrA inhibitor; AID 651822, 2012; actives 41% (n = 2,300); purified bovine MsrA, absorbance read-out; inhibition, % at 15.5 µM;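 further: coupled to thioredoxin reductase with NADPH and selenocystamine and DMSO as substrate; 0% = vehicle only and 100% = full effect of reference inhibitor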
# Numbers without * were called inactive; x = no result shown. Shown are actives, neighbours in structure and some others; about 2.7% of the full set was active somewhere. Unless noted, no stated cut-off is given here; in the data, active means inhibition above about 4.5%; inactive means the rest.
SMILES,ASAP1 GAP inh,MsrA inhibitor,ARFGAP1 inh,NR1D1 modulator,bovine MsrA act,sPLA2-III inh,MsrA inh confirm
COC(=O)c1c(C)c2c(C)cc3ccccn3c-2c1C(=O)OC,-3.5,4.7*,-11.1,-1.1,-2.1,12.4,3.2
COc1ccc(C2C(C#N)=C(N)Oc3c2sc2nc(C)cc(C)c32)cc1 (centres undefined),8.7,9.2*,4.4,-6.8,-1.3,-1.5,2.1
COc1cc(/C=C/c2cc(C(F)(F)F)[nH]c(=O)n2)cc(OC)c1OC,-4.0,5.6*,4.6,-4.1,-12.7,-6.2,3.0
Cn1c(=O)cc(SCC(=O)NCc2ccc(F)cc2)c2ccccc21,-3.9,0.3,4.6,0.3,-1.4,0.2,x
CCOC(=O)c1c(NC(=O)COC(=O)/C=C/c2ccco2)sc2c1CC(C)(C)NC2(C)C,-6.8,8.7*,19.9,-2.8,-2.8,3.1,14.5*
N#Cc1c(-c2ccccc2)[nH]c(=S)[nH]c1=O,8.1,5.0*,7.0,-0.9,5.8,13.4,3.4
N#C/C(=N\Nc1ccccc1)C(=N)N1CCOCC1,5.2,5.1*,-3.2,-2.3,-9.5,14.1,2.3
O=C(O)c1cc2c(ccc3ccccc32)oc1=O,-8.2,1.6,-8.2,6.1,-5.6,4.1,x
C[C@@H]1OC(C2CCCCC2)N(C)[C@H]2C[C@H]3c4[nH]c5cccc(-c6cccc(F)c6)c5c4CCN3C(=O)[C@@H]12 (some centres undefined),x,x,x,-3.2,x,5.7,x
CC(=O)c1ccc(NC(=O)NC2CCCCN(Cc3cccc(Cl)c3)C2=O)cc1 (centres undefined),x,x,x,4.0,x,5.4,x
Cc1cc(C)c[n+](-c2[nH]c(=O)sc2/C=N/N=C(\[O-])c2cccnc2)c1,-8.4,5.6*,-1.2,-0.9,-10.1,2.4,4.5
CCOC(=O)[C@]12CCCCC/C=C\1N(CCc1ccc(Cl)cc1)C(=O)[C@H]2CC(=O)NCc1cccc(C(F)(F)F)c1,x,x,x,-2.5,x,-16.6,x
Cc1cccc(C(=O)Nc2oc(-c3ccccc3)cc2C#N)c1,4.7,-0.1,-1.6,0.6,-2.2,-17.1,x
C[C@@H]1ON(C)[C@H]2C[C@H]3c4[nH]c5c(-c6cc(Cl)cc(Cl)c6)cccc5c4CCN3C(=O)[C@@H]12,7.9,-1.1,3.0,9.1,x,1.6,x
COc1ccc(/C=C(\CC(=O)O)c2nc3ccccc3s2)cc1O,-3.3,5.6*,0.5,1.9,-9.4,-10.3,4.5
O=C(N/N=C/c1ccc([N+](=O)[O-])cc1)c1ccc2nc[nH]c2c1,-1.8,5.6*,5.0,6.0,-0.7,-3.2,4.8*
O=C(N/N=C/C(Cl)=C/c1ccccc1)c1ccco1,-1.5,8.5*,8.3,6.3,-6.8,1.9,6.6*
Cc1ccccc1Nc1ncnc2[nH]ncc12,-13.6,14.2*,-4.0,2.1,-1.4,-4.4,11.6*
NS(=O)(=O)c1cccc(NC(=O)/C=C/c2cccs2)c1,6.0,5.1*,8.5,-3.4,-4.3,-5.0,4.4
O=C(O)c1ccc(N/N=C/c2cccc3nccnc23)cc1,4.8,5.3*,1.7,0.4,-8.4,0.9,3.8
Cc1ccc(C2c3c(n[nH]c3C)C(=O)N2Cc2ccccc2)cc1 (centres undefined),-0.4,0.9,-4.5,1.6,x,-5.2,x
CCCCNC(=O)C[C@H]1C[C@@]2(C(=O)OC)C(=C[C@H](C3CCCC3)O[C@@H]2C)N(CCc2ccc(OC)c(OC)c2)C1=O,x,x,x,3.2,x,-1.7,x
CN(C)c1ccc(C=NCC2(O)CCOC(C)(C)C2)cc1 (centres undefined),-5.0,5.2*,5.5,-4.0,-9.7,1.1,4.8*
C=CCN(CC#Cc1ccccc1)Cc1ccc2c(c1)OCO2,x,x,x,1.1,x,1.8,x

# Bioassay records from PubChem BioAssay.
